Experimental findings from ChEMBL document CHEMBL1132659, “Novel 2-phenylimidazo[1,2-a]pyridine derivatives as potent and selective ligands for peripheral benzodiazepine receptors: synthesis, binding affinity, and in vivo studies” (J Med Chem, 1999) are described below.

Where only a bound is given, the exact number is not on record here.

Test [1] addresses T1, Translocator protein (Rattus norvegicus, UniProt P16257). The test can be described thus: Displacement of [3H]-PK 11195 from peripheral-type benzodiazepine receptor of rat cerebral cortex membranes. It counts as cell membranes, Membrane.
For test [2], the target named is GABA-A receptor; anion channel. The test can be described thus: Affinity benzodiazepine receptor as ability to displace [3H]flunitrazepam from binding to membrane preparations from rat cerebral cortex. It counts as tissue-based. Put shortly:
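Rat cerebral cortex homogenised in ice-cold 50 mM Tris-HCl pH 7.4, centrifuged twice at 20000g and resuspended; 0.4-0.5 mg protein incubated with 0.5 nM [3H]flunitrazepam for 60 min at 0 °C. Filtration, then scintillation counting. Nonspecific binding defined with 5 μM diazepam. pIC50 from means of 3 experiments run in duplicate.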

Test [3] deals with T1, Translocator protein. As to the kind of experiment: Displacement of [3H]-PK 11195 from peripheral-type benzodiazepine receptor of rat ovary membranes. It counts as cell membranes, Female gonad, Membrane. For orientation: Loss of bound radioactivity is the signal in a displacement assay; it reports binding, not function.
Test [4] has as its target T2, GABA-A receptor; alpha-1/beta-2/gamma-2 (Homo sapiens) (UniProt P14867+P47870+P18507). As to the kind of experiment: Modulatory activity against human GABA-A receptor alpha-1-beta-2-gamma-2 subunits expressed in Xenopus laevis Oocytes at 100 uM. It counts as cell-based. Put shortly:
(§1)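 Xenopus stage V–VI oocytes, defolliculated with collagenase, nuclear-injected with α1, β2, γ2 cDNAs and cultured at 19 °C. Two-electrode voltage clamp at -70 mV began about 24 h later, under MBS perfusion at room temperature. Drug applied for 20 s; value is percent change of the current evoked by GABA EC20 (2-10 μM). Means from 6–14 oocytes ± SEM.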

Test [5] concerns the target T2, GABA-A receptor; alpha-1/beta-2/gamma-2 (Homo sapiens). The test can be described thus: Modulatory activity against human GABA-A receptor alpha-1-beta-2-gamma-2 subunits expressed in Xenopus laevis Oocytes at 10 uM. The format is cell-based. An outline of the steps:
as §1

Test [6] shares this target. As to the kind of experiment: Modulatory activity against human GABA-A receptor alpha-1-beta-2-gamma-2 subunits expressed in Xenopus laevis Oocytes at 50 uM. The format is cell-based. Put shortly: as §1

T1 sequence (P16257 whole entry, looked up): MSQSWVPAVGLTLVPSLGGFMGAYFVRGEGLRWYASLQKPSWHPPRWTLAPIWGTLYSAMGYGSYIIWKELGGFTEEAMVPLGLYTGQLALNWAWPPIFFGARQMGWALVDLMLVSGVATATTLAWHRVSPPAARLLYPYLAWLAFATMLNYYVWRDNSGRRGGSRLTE

By IC50 is commonly meant the point on the concentration scale where inhibition reaches its midpoint. For orientation: pIC50 means −log10 of the IC50, conventionally taken in molar units. With `CCCN(CCC)C(=O)Cc1c(-c2ccccc2)nc2c([N+](=O)[O-])cccn12`, the IC50 was 85.1 nM on Translocator protein [1] and 120 nM at Translocator protein [3]. Also, the pIC50 in test [2] is 4.8.

Regarding `CCCN(CCC)C(=O)Cc1c(-c2ccc(Cl)cc2)nc2c(OC)cccn12`, the figures for the IC50 at Translocator protein [1] and on Translocator protein [3] were 16.6 nM and 20.9 nM, respectively. For the same molecule, the pIC50 in test [2] worked out at 4.19.

Turning to `CCCN(CCC)C(=O)Cc1c(-c2ccc(Cl)cc2)nc2c(Cl)cc(C(F)(F)F)cn12`, the IC50 was 1.82 nM on Translocator protein [1] and 2.82 nM at Translocator protein [3]. In addition, in test [2], the pIC50 is given as 5.

Regarding `CCCN(CCC)C(=O)Cc1c(-c2ccc(Cl)cc2)nc2c(NC)cccn12`, the IC50 on Translocator protein [1] was 3.72 nM; on Translocator protein [3] it was 7.94 nM. For the same molecule, in test [2], the pIC50 stood at 4.

For `CCCN(CCC)C(=O)Cc1c(-c2ccccc2)nc2c(C)cc(Br)cn12`, the IC50 was 1.62 nM on Translocator protein [1] and 2.63 nM at Translocator protein [3]. This molecule also returned a pIC50 in test [2] of 4.27.

Take `CCCCNC(=O)Cc1c(-c2ccccc2)nc2c(Cl)cc(Cl)cn12`: the IC50 at Translocator protein [1] is 295 nM; at Translocator protein [3], 389 nM. In test [2], this molecule came in with a pIC50 of 4.

`CCCN(CCC)C(=O)Cc1c(-c2ccccc2)nc2c(N)cccn12`: the IC50 on Translocator protein [1] was 4.27 nM; on Translocator protein [3], 5.75 nM. The molecule further showed a pIC50 in test [2] of 5.27.

`CCCN(CCC)C(=O)Cc1c(-c2ccccc2)nc2ccc(C(N)=O)cn12`: the half-inhibitory concentration (IC50) at Translocator protein [1] is 457 nM; on Translocator protein [3], 302 nM. Also, the pIC50 in test [2] worked out at 5.58.

For the molecule `CCCN(CCC)C(=O)Cc1c(-c2ccc(Cl)cc2)nc2c(Cl)cc(Cl)cn12` [ALPDEM], the IC50 was 1 nM at Translocator protein [1] and 2.63 nM on Translocator protein [3]. This molecule displayed a pIC50 in test [2] of 2.4.

On to `CCCCN(CCCC)C(=O)Cc1c(-c2ccc(Cl)cc2)nc2ccccn12`, for which the Activity in test [4] was less than 23.9; in test [5], less than 23.2; in test [6], less than 35. Further, the IC50 is 5.89 nM on Translocator protein [1] and 10.5 nM on Translocator protein [3]. In test [2], this molecule gave a pIC50 of 7.04.

Regarding `CCCN(CCC)C(=O)Cc1c(-c2ccc(Cl)cc2)nc2c(NC(C)=O)cccn12`, the IC50 at Translocator protein [1] was 10 nM; on Translocator protein [3], 33.1 nM. The pIC50 in test [2] was found to be 4.09.

As to `CCCN(CCC)C(=O)Cc1c(-c2ccc(Cl)cc2)nc2c(Cl)cccn12`, the Activity in test [4] was -15.2; in test [5], 4.5; in test [6], -6.1. Also, the half-maximal inhibitory concentration (IC50) on Translocator protein [1] is 4.27 nM; at Translocator protein [3], 7.41 nM. Further, the pIC50 in test [2] is 2.4.

In the case of `CCCN(CCC)C(=O)Cc1c(-c2ccccc2)nc2c(Cl)cccn12`, the IC50 at Translocator protein [1] was 22.9 nM; at Translocator protein [3], 15.8 nM. The molecule further yielded a negative-log IC50 (pIC50) in test [2] of 4.59.

Turning to `CCCCCCN(CCCCCC)C(=O)Cc1c(-c2ccccc2)nc2ccccn12`, the IC50 on Translocator protein [1] is 19.1 nM; at Translocator protein [3], 13.2 nM. The negative logarithm of the IC50 (pIC50) in test [2] came to 3.93.

As to `CCN(CC)C(=O)Cc1c(-c2ccccc2)nc2ccccn12`, the IC50 is 437 nM on Translocator protein [1] and 525 nM at Translocator protein [3]. Besides, the pIC50 in test [2] was 5.68.

For the molecule `CCCCCCN(CCCCCC)C(=O)Cc1c(-c2ccc(Cl)cc2)nc2ccccn12`, the IC50 at Translocator protein [1] is 182 nM; on Translocator protein [3], 178 nM. In test [2], this molecule registered a pIC50 of 3.83.

On to `CCCN(CCC)C(=O)Cc1c(-c2ccccc2)nc2c(NC(C)=O)cccn12`, for which the IC50 on Translocator protein [1] was 257 nM; on Translocator protein [3], 447 nM. In test [2], this molecule showed a pIC50 of 4.96.

Regarding `CCCN(CCC)C(=O)Cc1c(-c2ccccc2)nc2ccc(C(=O)OC)cn12`, the values for the Activity in test [4], in test [5] and in test [6] were 11.6, 17.1 and 11.4, respectively. Moreover, the IC50 at Translocator protein [1] is 16.6 nM; on Translocator protein [3] it was 26.9 nM. In test [2], the pIC50 turned out to be 4.92.

On to `CCCN(CCC)C(=O)Cc1c(-c2ccccc2)nc2ccc([N+](=O)[O-])cn12`, for which the IC50 on Translocator protein [1] is 7.59 nM; at Translocator protein [3] it was 7.76 nM. In addition, the pIC50 in test [2] is reported as 5.47.

Turning to `CCC(C)N(C)C(=O)c1cc2ccccc2c(-c2ccccc2Cl)n1` (configuration not stated) [PK-11195], the Activity is 91 in test [4], -16 in test [5] and 4.3 in test [6]. The same molecule showed a pIC50 in test [2] of 4.67.

As for `CCCNC(=O)Cc1c(-c2ccccc2)nc2ccccn12`, the IC50 on Translocator protein [1] and at Translocator protein [3] was 2000 nM in each case. The molecule also returned a pIC50 in test [2] of 6.09.

As to `CCCN(CCC)C(=O)Cc1c(-c2ccccc2)nc2c(Cl)cc(Cl)cn12`, the half-maximal inhibitory concentration (IC50) is 3.02 nM at Translocator protein [1] and 4.27 nM on Translocator protein [3]. In addition, in test [2], the pIC50 turned out to be 2.4.

For the molecule `CCCN(CCC)C(=O)Cc1c(-c2ccc(Cl)cc2)nc2ccccn12`, the IC50 is 10 nM on Translocator protein [1] and 33.1 nM at Translocator protein [3]. Moreover, the pIC50 in test [2] is 7.19.

For `CCCN(CCC)C(=O)Cc1c(-c2ccc(Cl)cc2)nc2c([N+](=O)[O-])cccn12`, the half-maximal inhibitory concentration (IC50) was 5.75 nM at Translocator protein [1] and 8.71 nM at Translocator protein [3]. Moreover, the pIC50 in test [2] came out at 5.

`CCCN(CCC)C(=O)Cc1c(-c2ccccc2)nc2ccccn12`: the IC50 on Translocator protein [1] is 100 nM; at Translocator protein [3], 95.5 nM. Also, the pIC50 in test [2] came out at 6.28.

As for `CCCN(CCC)C(=O)Cc1c(-c2ccc(Cl)cc2)nc2c(Br)cc(Br)cn12`, the IC50 at Translocator protein [1] is 0.794 nM; at Translocator protein [3] it was 1.58 nM. Besides, the pIC50 in test [2] was found to be 5.

For `CCCNC(=O)Cc1c(-c2ccc(Cl)cc2)nc2ccccn12`, the IC50 on Translocator protein [1] is 589 nM; at Translocator protein [3], 1620 nM. In test [2], this molecule showed a pIC50 of 6.93.

With `CCCN(CCC)C(=O)Cc1c(-c2ccccc2)nc2c(OC)cccn12`, the IC50 on Translocator protein [1] was 46.8 nM; on Translocator protein [3], 49 nM. The same molecule displayed a pIC50 in test [2] of 5.27.

`CCCN(CCC)C(=O)Cc1c(-c2ccccc2)nc2c(C)cccn12`: the IC50 on Translocator protein [1] was 20 nM; on Translocator protein [3], 41.7 nM. The same molecule registered a pIC50 in test [2] of 4.85.

Take `CCCN(CCC)C(=O)Cc1c(-c2ccc(Cl)cc2)nc2c(C)cccn12`: the Activity is less than -44.3 in test [4], -9.6 in test [5] and less than -38.7 in test [6]. Also, the IC50 is 1.41 nM on Translocator protein [1] and 2.82 nM at Translocator protein [3]. In addition, the pIC50 in test [2] amounted to 2.4.

Regarding `CCCCN(CCCC)C(=O)Cc1c(-c2ccccc2)nc2ccccn12`, the figures for the Activity in test [4], in test [5] and in test [6] were less than 58.2, 17.4 and less than 44.6, respectively. The values for the IC50 at Translocator protein [1] and on Translocator protein [3] were 17 nM and 22.9 nM, respectively. Besides, the pIC50 in test [2] came out at 6.3.

As to `CCCN(CCC)C(=O)Cc1c(-c2ccc(Cl)cc2)nc2c(N)cccn12`, the IC50 on Translocator protein [1] was 6.31 nM; on Translocator protein [3], 4.57 nM. Moreover, the pIC50 in test [2] is given as 5.07.
